From ChEMBL document CHEMBL1926550, “Synthesis and antibacterial activity of naphthyridone derivatives containing mono/difluoro-methyloxime pyrrolidine scaffolds” (2012)
≈ marks a conversion by molar mass, not a printed value.

Experiments:
Format in all cases: functional
Pseudomonas aeruginosa [1] = assay: Antibacterial activity against Pseudomonas aeruginosa ATCC 27853 after 18 hrs by two fold serial dilution method; details: ATCC 27853, 18 h
Method in brief: (§1)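 Agar two-fold serial dilution in melted Mueller-Hinton agar, final concentrations 128 down to 0.008 μg/mL. Plates inoculated with 10⁴ cfu and incubated at 35 °C for 18 h. MIC taken as the lowest concentration giving no visible growth on the plate.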

Enterococcus faecalis [2] = assay: Antibacterial activity against Enterococcus faecalis 09-2 after 18 hrs by two fold serial dilution method; details: 09-2, 18 h; method in brief: as §1
[3] = system: Staphylococcus epidermidis; assay: Antibacterial activity against methicillin-sensitive Staphylococcus epidermidis 10-1 after 18 hrs by two fold serial dilution method; details: 10-1, 18 h; method in brief: as §1
Klebsiella pneumoniae [4] = assay: Antibacterial activity against Klebsiella pneumoniae 09-2 after 18 hrs by two fold serial dilution method; details: 09-2, 18 h; method in brief: as §1
Escherichia coli [5] = assay: Antibacterial activity against Escherichia coli 09-1 after 18 hrs by two fold serial dilution method; details: 09-1, 18 h; method in brief: as §1
[6] = system: Staphylococcus epidermidis; assay: Antibacterial activity against methicillin-sensitive Staphylococcus epidermidis 10-2 after 18 hrs by two fold serial dilution method; details: 10-2, 18 h; method in brief: as §1
Pseudomonas aeruginosa [7] = assay: Antibacterial activity against Pseudomonas aeruginosa 10-3 after 18 hrs by two fold serial dilution method; details: 10-3, 18 h; method in brief: as §1
Klebsiella pneumoniae [8] = assay: Antibacterial activity against Klebsiella pneumoniae 10-1 after 18 hrs by two fold serial dilution method; details: 10-1, 18 h; method in brief: as §1
Escherichia coli [9] = assay: Antibacterial activity against Escherichia coli 09-3 after 18 hrs by two fold serial dilution method; details: 09-3, 18 h; method in brief: as §1
[10] = system: Staphylococcus epidermidis; assay: Antibacterial activity against methicillin-resistant Staphylococcus epidermidis 10-1 after 18 hrs by two fold serial dilution method; details: 10-1, 18 h
Method in brief: (§2)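 Agar two-fold serial dilution in melted Mueller-Hinton agar, 128 to 0.008 μg/mL. Plates inoculated with 10⁴ cfu, incubated 35 °C for 18 h. MIC taken as lowest concentration giving no visible growth on the plate.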

Enterococcus faecium [11] = assay: Antibacterial activity against Enterococcus faecium 09-4 after 18 hrs by two fold serial dilution method; details: 09-4, 18 h; method in brief: as §1
Escherichia coli [12] = assay: Antibacterial activity against Escherichia coli 09-2 after 18 hrs by two fold serial dilution method; details: 09-2, 18 h; method in brief: as §1
Enterococcus faecium [13] = assay: Antibacterial activity against Enterococcus faecium 09-6 after 18 hrs by two fold serial dilution method; details: 09-6, 18 h; method in brief: as §1
Staphylococcus aureus [14] = assay: Antibacterial activity against methicillin-sensitive Staphylococcus aureus 10-1 after 18 hrs by two fold serial dilution method; details: 10-1, 18 h; method in brief: as §1
Staphylococcus aureus [15] = assay: Antibacterial activity against methicillin-sensitive Staphylococcus aureus 10-5 after 18 hrs by two fold serial dilution method; details: 10-5, 18 h; method in brief: as §1
Streptococcus pneumoniae = assay: Antibacterial activity against Streptococcus pneumoniae 10-1 after 18 hrs by two fold serial dilution method; details: 10-1, 18 h; method in brief: as §1
Staphylococcus aureus [16] = assay: Antibacterial activity against methicillin-resistant Staphylococcus aureus 10-3 after 18 hrs by two fold serial dilution method; details: 10-3, 18 h; method in brief: as §2
Staphylococcus aureus [17] = assay: Antibacterial activity against methicillin-sensitive Staphylococcus aureus 10-6 after 18 hrs by two fold serial dilution method; details: 10-6, 18 h; method in brief: as §1
Enterococcus faecium [18] = assay: Antibacterial activity against Enterococcus faecium 09-1 after 18 hrs by two fold serial dilution method; details: 09-1, 18 h; method in brief: as §1
Pseudomonas aeruginosa [19] = assay: Antibacterial activity against Pseudomonas aeruginosa 10-1 after 18 hrs by two fold serial dilution method; details: 10-1, 18 h; method in brief: as §1
Pseudomonas aeruginosa [20] = assay: Antibacterial activity against Pseudomonas aeruginosa 10-2 after 18 hrs by two fold serial dilution method; details: 10-2, 18 h; method in brief: as §1
Escherichia coli [21] = assay: Antibacterial activity against Escherichia coli 10-2 after 18 hrs by two fold serial dilution method; details: 10-2, 18 h; method in brief: as §1
Escherichia coli [22] = assay: Antibacterial activity against Escherichia coli 10-3 after 18 hrs by two fold serial dilution method; details: 10-3, 18 h; method in brief: as §1
[23] = system: Staphylococcus epidermidis; assay: Antibacterial activity against methicillin-resistant Staphylococcus epidermidis 10-2 after 18 hrs by two fold serial dilution method; details: 10-2, 18 h; method in brief: as §2
Klebsiella pneumoniae [24] = assay: Antibacterial activity against Klebsiella pneumoniae 10-3 after 18 hrs by two fold serial dilution method; details: 10-3, 18 h; method in brief: as §1
Staphylococcus aureus [25] = assay: Antibacterial activity against methicillin-sensitive Staphylococcus aureus 10-4 after 18 hrs by two fold serial dilution method; details: 10-4, 18 h; method in brief: as §1
Enterococcus faecalis [26] = assay: Antibacterial activity against Enterococcus faecalis 09-1 after 18 hrs by two fold serial dilution method; details: 09-1, 18 h; method in brief: as §1
Staphylococcus aureus [27] = assay: Antibacterial activity against methicillin-resistant Staphylococcus aureus 10-1 after 18 hrs by two fold serial dilution method; details: 10-1, 18 h; method in brief: as §2
Staphylococcus aureus [28] = assay: Antibacterial activity against methicillin-resistant Staphylococcus aureus 10-4 after 18 hrs by two fold serial dilution method; details: 10-4, 18 h; method in brief: as §2
Enterococcus faecium [29] = assay: Antibacterial activity against Enterococcus faecium 09-5 after 18 hrs by two fold serial dilution method; details: 09-5, 18 h; method in brief: as §1
Staphylococcus aureus [30] = assay: Antibacterial activity against methicillin-resistant Staphylococcus aureus 10-2 after 18 hrs by two fold serial dilution method; details: 10-2, 18 h; method in brief: as §2
Escherichia coli [31] = assay: Antibacterial activity against Escherichia coli ATCC 25922 after 18 hrs by two fold serial dilution method; details: ATCC 25922, 18 h; method in brief: as §1
Staphylococcus aureus [32] = assay: Antibacterial activity against Staphylococcus aureus ATCC 25923 after 18 hrs by two fold serial dilution method; details: ATCC 25923, 18 h; method in brief: as §1
Staphylococcus aureus [33] = assay: Antibacterial activity against methicillin-sensitive Staphylococcus aureus 10-2 after 18 hrs by two fold serial dilution method; details: 10-2, 18 h; method in brief: as §1
Staphylococcus aureus [34] = assay: Antibacterial activity against methicillin-sensitive Staphylococcus aureus 10-3 after 18 hrs by two fold serial dilution method; details: 10-3, 18 h; method in brief: as §1
Enterococcus faecium [35] = assay: Antibacterial activity against Enterococcus faecium 09-2 after 18 hrs by two fold serial dilution method; details: 09-2, 18 h; method in brief: as §1
Enterococcus faecium [36] = assay: Antibacterial activity against Enterococcus faecium 09-3 after 18 hrs by two fold serial dilution method; details: 09-3, 18 h; method in brief: as §1
Escherichia coli [37] = assay: Antibacterial activity against Escherichia coli 10-1 after 18 hrs by two fold serial dilution method; details: 10-1, 18 h; method in brief: as §1

`NCC1CN(c2nc3c(cc2F)c(=O)c(C(=O)O)cn3-c2ccc(F)cc2F)C/C1=N\OC(F)F` (racemic) was tested, and the MIC (Pseudomonas aeruginosa [1]) was 4 µg/mL (≈ 8.04 µM), the MIC (Enterococcus faecalis [2]) was 16 µg/mL (≈ 32.2 µM) and the MIC [3] was 32 µg/mL (≈ 64.3 µM). The MIC (Klebsiella pneumoniae [4]) was 64 µg/mL (≈ 129 µM), the MIC (Escherichia coli [5]) was 32 µg/mL (≈ 64.3 µM) and the MIC [6] was 64 µg/mL (≈ 129 µM). It also gave an MIC (Pseudomonas aeruginosa [7]) of 8 µg/mL (≈ 16.1 µM), an MIC (Klebsiella pneumoniae [8]) of 0.25 µg/mL (≈ 0.503 µM) and an MIC (Escherichia coli [9]) of 64 µg/mL (≈ 129 µM). The MIC [10] was 2 µg/mL (≈ 4.02 µM), the MIC (Enterococcus faecium [11]) was 0.125 µg/mL (≈ 0.251 µM) and the MIC (Escherichia coli [12]) was > 128 µg/mL. For the same compound, the MIC (Enterococcus faecium [13]) was 0.125 µg/mL (≈ 0.251 µM), the MIC (Staphylococcus aureus [14]) was 0.03 µg/mL (≈ 0.0603 µM) and the MIC (Staphylococcus aureus [15]) was 0.015 µg/mL (≈ 0.0302 µM). The MIC (Streptococcus pneumoniae) was 0.06 µg/mL (≈ 0.121 µM), the MIC (Staphylococcus aureus [16]) was 16 µg/mL (≈ 32.2 µM) and the MIC (Staphylococcus aureus [17]) was 0.015 µg/mL (≈ 0.0302 µM). The MIC (Enterococcus faecium [18]) was 32 µg/mL (≈ 64.3 µM), the MIC (Pseudomonas aeruginosa [19]) was 1 µg/mL (≈ 2.01 µM) and the MIC (Pseudomonas aeruginosa [20]) was 128 µg/mL (≈ 257 µM). For the same compound, the MIC (Escherichia coli [21]) was 4 µg/mL (≈ 8.04 µM), the MIC (Escherichia coli [22]) was 8 µg/mL (≈ 16.1 µM) and the MIC [23] was 1 µg/mL (≈ 2.01 µM). For the same compound, the MIC (Klebsiella pneumoniae [24]) was 2 µg/mL (≈ 4.02 µM), the MIC (Staphylococcus aureus [25]) was 0.008 µg/mL (≈ 0.0161 µM) and the MIC (Enterococcus faecalis [26]) was 8 µg/mL (≈ 16.1 µM). The MIC (Staphylococcus aureus [27]) was 16 µg/mL (≈ 32.2 µM), the MIC (Staphylococcus aureus [28]) was 16 µg/mL (≈ 32.2 µM) and the MIC (Enterococcus faecium [29]) was 32 µg/mL (≈ 64.3 µM). For the same compound, the MIC (Staphylococcus aureus [30]) was 4 µg/mL (≈ 8.04 µM), the MIC (Escherichia coli [31]) was 0.008 µg/mL (≈ 0.0161 µM) and the MIC (Staphylococcus aureus [32]) was 0.008 µg/mL (≈ 0.0161 µM). The MIC (Staphylococcus aureus [33]) was 1 µg/mL (≈ 2.01 µM), the MIC (Staphylococcus aureus [34]) was 0.015 µg/mL (≈ 0.0302 µM) and the MIC (Enterococcus faecium [35]) was 32 µg/mL (≈ 64.3 µM). For the same compound, the MIC (Enterococcus faecium [36]) was 16 µg/mL (≈ 32.2 µM) and the MIC (Escherichia coli [37]) was > 128 µg/mL.
